Assay outcomes: PubChem, SRMLSC
bCat KO growth: beta-catenin-lacking colon tumor cell growth suppression. AID 818. HCT116 beta-catenin knockout viability, CellTiter-Glo, 60 h; hits give low values. 140,000 compounds, 1.5% hits. viability, % at 10 µM;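 active means viability at or under a set limit, the compound median less 4 SD, cut at about 6% in these data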;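 further: 0% = Hyamine 1622 control at 20 µM and 100% = untreated cell control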
H69AR inhibit: blocks growth of human H69AR lung tumor cells; H69AR lung tumor viability, ATP luminescence, 72 h; hits give low values; viability, % at 10 µM; 85,000 compounds, 6% hits; AID 598;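 active means viability at or below 40%; inactive means viability above 40%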;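 further: multidrug resistant small cell line overexpressing MRP-1 efflux transporter; 100% = mean luminescence of untreated control wells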
HUVEC inhibit: human endothelial cell proliferation inhibition | viability, % at 10 µM (by protocol) | AID 648 | 86,000 compounds, 1.1% hits | HUVEC proliferation, CellTiter-Glo luminescence, 72 h; hits give low values;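 active means viability at or below 30%; inactive means viability above 30%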;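 further: 100% = median luminescence of DMSO-only cell control wells on each plate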
Lung fibro prol: blocks proliferation of human lung fibroblasts. LL 47 human lung fibroblast viability, ATP luminescence; hits give low values. viability, % at 10 µM. 85,000 compounds, 1.1% hits. AID 719;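 active means viability at or below 50% in the single dose screen; inactive means viability above 50%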;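 further: compound exposure lasted 72 h before the ATP readout; 100% = median luminescence of untreated cell-only wells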
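Material: Human LL 47 lung fibroblast cells | Input: 1,150 cells/well | Buffer or medium: IMEM plus 15% FBS | Compound dosing: 0.1% DMSO in all compound wells | Times: Overnight cell rest, 72 h compound treatment at 37 °C | Signal: CellTiter-Glo luminescence measuring cellular ATP | Measure: % viability versus median cells-only luminescence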
HCT116 PTEN-null: growth suppressors of cells with PTEN tumor suppressor deletion; HCT116 PTEN-null viability, CellTiter-Glo, 60 h; hits give low values; viability, % at 10 µM; 140,000 compounds, 1.2% hits;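 active means viability at or below a set limit, 4 SD under the median of all tested compounds, cut at about 3.7% in these data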;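 further: PTEN knockout HCT116 line with beta catenin targeted HCT116 as companion control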
* = called active by the depositor; · = not tested or not shown. The sample as a whole holds a higher share of hits than the screen did.

SMILES	bCat KO growth	H69AR inhibit	HUVEC inhibit	Lung fibro prol	HCT116 PTEN-null
COc1ccc(-c2nnc3n2N=C(C)CS3)cc1	80	84	80	97	100
Cc1nn(-c2ccccc2)c2sc(-c3n[nH]c(=S)o3)cc12	92	·	·	·	84
CC(C)SC1=NC(C)(C)C=C(/C=C/c2ccc(Cl)cc2Cl)N1	19	34*	26*	82	22
CCC(CC)C1C(C#N)=C(N)Oc2n[nH]c(-c3ccccc3)c21 (configuration not stated)	82	36*	71	76	86
Cc1ccc(CN(C(=O)c2cc(=O)c3cc(Cl)c(C)cc3o2)C2CCS(=O)(=O)C2)cc1 (configuration not stated)	68	26*	78	82	66
COc1ccc(C2c3c(ncn(Cc4ccco4)c3=N)Oc3ccc4ccccc4c32)cc1 (configuration not stated)	2.2*	·	·	·	1.6*
CCCCS(=O)(=O)/C=C\C=C/S(=O)(=O)CCCC	1.7*	1.0*	49*	2.5*	2.0*
C1=C(CCNCC2CCCCC2)CCCC1	64	·	·	·	59
COc1ccc(CSC(=N)N)cc1[N+](=O)[O-]	14	81	71	89	16
c1ccc(-c2cn3c4c(sc3n2)CCCC4)cc1	44	21*	52	67	46
Cn1c(N)c(C(=O)CCl)c(=O)n(Cc2ccccc2)c1=O	36	·	·	·	36
O=C(N/N=C/c1ccccn1)c1cc(-c2ccc(Cl)cc2)nc2ccccc12	3.7*	·	·	·	3.2*
CC(C)c1nnc(N2C(=O)c3oc4ccccc4c(=O)c3C2c2ccco2)s1 (configuration not stated)	98	·	·	·	97
Cc1ccc(C(CC(=O)c2ccco2)SCCO)cc1 (configuration not stated)	5.5*	·	·	·	5
CC(=O)Nc1ccc([C@H]2[C@H](C)CC[C@H]3C(=O)N4[C@@H](CC[C@@H](C)[C@@H]4c4ccc(NC(C)=O)cc4)C(=O)N32)cc1	94	·	·	·	101
CC(=O)Nc1sc(NC(=O)c2ccccc2)nc1-c1cccs1	105	55	97	107	90
COC(=O)Cc1c(O)ccn(Cc2cccc3ccccc23)c1=O	95	·	·	·	100
Cc1ccc(-n2nc3ccc(NC(=O)c4ccc5c(c4)OCO5)cc3n2)cc1	93	45	93	110	97
Cn1c(C(=O)OCC(=O)NCc2ccco2)cc2sccc21	100	82	74	97	94
Cc1cc(Cl)ccc1OCCCC(=O)N/N=C/c1cccc([N+](=O)[O-])c1	84	·	·	·	79
O=[N+]([O-])c1ccc(Cl)cc1Sc1nc2ccccc2o1	9	25*	41	95	9
O=C(NC1CCS(=O)(=O)C1)c1c(NC(=O)C2COc3ccccc3O2)sc2c1CCCC2 (configuration not stated)	13	23*	85	102	16
COc1cccc(C(=O)Nc2cccc(-c3nc4ncccc4o3)c2C)c1	110	93	106	99	102
O=C(COC(=O)c1ccccc1NCc1ccco1)Nc1ccc2c(c1)OCO2	90	67	84	97	89
Nc1cnc(Br)cc1Br	104	·	·	·	96
SMILES	bCat KO growth	H69AR inhibit	HUVEC inhibit	Lung fibro prol	HCT116 PTEN-null
Cc1ccc(C(=O)NCc2ccco2)cc1Br	103	95	103	101	105
NNc1ncnc2c1cnn2-c1ccccc1	76	20*	73	91	77
CCOc1ccc(CCn2c(-c3ccco3)nc3ccccc3c2=O)cc1OCC	32	32*	57	78	30
Cn1c(CSCc2ccc(Cl)cc2)nnc1SCC(=O)Nc1nc2ccccc2s1	97	56	83	92	102
COc1ccc2cc(C(=O)NCc3ccco3)c(=O)oc2c1	87	99	117	107	93
C=CCn1c(SCC(=O)Nc2ccc(C(=O)OC(C)C)cc2)nnc1-c1cccs1	96	25*	39	30*	74
Cc1ccc(-n2c(SCC(=O)Nc3ccc4cn[nH]c4c3)nnc2-c2ccco2)cc1	89	32*	82	82	88
O=c1c2nnn(Cc3ccccc3)c2ncn1C/C=C/c1ccccc1	85	76	90	86	80
